This is an account of results in ChEMBL document CHEMBL1667774, “Synthesis and evaluation of a class of new coumarin triazole derivatives as potential antimicrobial agents” (2011).

≈ marks a conversion by molar mass, not a printed value.

Assay [1] concerns Escherichia coli. Description: Antimicrobial activity against Escherichia coli ATCC 25922 by twofold broth dilution method. The class given is functional. A digest of the protocol: (§1)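 Two-fold broth dilution in 96-well micro-test plates, following NCCLS recommendations. Enoxacin and Chloromycin served as positive controls for bacteria, and Fluconazole for fungi. The read-out is the MIC in µg/mL.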
For orientation: In broth dilution the organism is exposed to a series of concentrations in liquid medium.

Assay [2] has as its system Saccharomyces cerevisiae. Description: Antifungal activity against Saccharomyces cerevisiae ATCC 9763 by twofold broth dilution method. The class given is functional. A digest of the protocol:
as §1

The subject of assay [3] is Staphylococcus aureus. Description: Antimicrobial activity against methicillin-resistant Staphylococcus aureus N 315 by twofold broth dilution method. The class given is functional. The gist of the method:
(§2)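 Antibacterial MIC, determined by two-fold serial broth dilution following the NCCLS-recommended method. Clinical antimicrobial drugs were run alongside as positive controls.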

In assay [4] the test system is Salmonella typhi. Description: Antimicrobial activity against Salmonella typhi ATCC 9484 by twofold broth dilution method. The class given is functional, Salmonella enterica subsp. enterica serovar Typhi. The note with it: Salmonella enterica. The gist of the method: as §2
In assay [5] the test system is Staphylococcus aureus. Description: Antimicrobial activity against Staphylococcus aureus ATCC 25923 by twofold broth dilution method. The class given is functional. The gist of the method: as §1
Assay [6] deals with Proteus vulgaris. Description: Antimicrobial activity against Proteus vulgaris ATCC 6896 by twofold broth dilution method. The class given is functional. A digest of the protocol: as §1
Assay [7] deals with Shigella dysenteriae. Description: Antimicrobial activity against Shigella dysenteriae ATCC 49550 by twofold broth dilution method. The class given is functional. A digest of the protocol:
as §2

The test system of assay [8] is Bacillus subtilis. Description: Antimicrobial activity against Bacillus subtilis ATCC 6633 by twofold broth dilution method. The class given is functional. A digest of the protocol:
as §1

Assay [9] deals with Aspergillus fumigatus. Description: Antifungal activity against Aspergillus fumigatus ATCC 96918 by twofold broth dilution method. Type of assay: functional. The gist of the method: as §1
For assay [10], the system named is Micrococcus luteus. Description: Antimicrobial activity against Micrococcus luteus ATCC 4698 by twofold broth dilution method. The class given is functional. A digest of the protocol: as §1
The subject of assay [11] is Candida albicans. Description: Antifungal activity against Candida albicans ATCC 76615 by twofold broth dilution method. The class given is functional. The gist of the method: as §1

Regarding `Cc1cc(=O)oc2cc(OCCCCCCBr)cc(OCCCCCCBr)c12`, the minimal inhibitory concentration (MIC) (as a rule, the lowest concentration found to suppress growth) in [1] was found to be 512 µg/mL (≈ 988 µM); in [2] it was 128 µg/mL (≈ 247 µM); in [3], 512 µg/mL (≈ 988 µM); in assay [4] it was 512 µg/mL (≈ 988 µM); in assay [5] it was 256 µg/mL (≈ 494 µM); in assay [6] it was 512 µg/mL (≈ 988 µM). Also, the MIC in [7] is 512 µg/mL (≈ 988 µM); in [8], 128 µg/mL (≈ 247 µM); in [9], 128 µg/mL (≈ 247 µM); in assay [10] it was 128 µg/mL (≈ 247 µM); in [11], 128 µg/mL (≈ 247 µM).

Consider `Cc1cc(=O)oc2cc(OCc3ccc(CBr)cc3)ccc12`, for which the MIC in assay [1] was found to be 512 µg/mL (≈ 1430 µM); in [2] it was 256 µg/mL (≈ 713 µM); in [3], 512 µg/mL (≈ 1430 µM); in assay [4] it was 512 µg/mL (≈ 1430 µM); in assay [5], 256 µg/mL (≈ 713 µM); in [6], 512 µg/mL (≈ 1430 µM). Also, the minimum inhibitory concentration (MIC) in assay [7] came to 512 µg/mL (≈ 1430 µM); in [8] it was 256 µg/mL (≈ 713 µM); in assay [9], 256 µg/mL (≈ 713 µM); in [10], 256 µg/mL (≈ 713 µM); in assay [11] it was 256 µg/mL (≈ 713 µM).

As to `Cc1cc(=O)oc2cc(OCCCCBr)cc(OCCCCBr)c12`, the MIC in assay [1] was found to be 512 µg/mL (≈ 1110 µM); in assay [2], 256 µg/mL (≈ 554 µM); in [3] it was 512 µg/mL (≈ 1110 µM); in assay [4], 256 µg/mL (≈ 554 µM); in assay [5], 256 µg/mL (≈ 554 µM); in [6], 256 µg/mL (≈ 554 µM). Also, the minimal inhibitory concentration (MIC) in [7] amounted to 256 µg/mL (≈ 554 µM); in assay [8] it was 128 µg/mL (≈ 277 µM); in assay [9], 256 µg/mL (≈ 554 µM); in [10] it was 256 µg/mL (≈ 554 µM); in [11] it was 128 µg/mL (≈ 277 µM).

In the case of `Cc1cc(=O)oc2cc(OCc3ccc(CBr)cc3)cc(OCc3ccc(CBr)cc3)c12`, the MIC in [1] is 512 µg/mL (≈ 917 µM); in assay [2], 256 µg/mL (≈ 459 µM); in assay [3], 512 µg/mL (≈ 917 µM); in [4] it was 256 µg/mL (≈ 459 µM); in assay [5] it was 256 µg/mL (≈ 459 µM); in [6], 512 µg/mL (≈ 917 µM). The MIC in [7] came out at 512 µg/mL (≈ 917 µM); in assay [8] it was 128 µg/mL (≈ 229 µM); in assay [9], 256 µg/mL (≈ 459 µM); in [10], 256 µg/mL (≈ 459 µM); in [11], 256 µg/mL (≈ 459 µM).

Turning to `Cc1cc(=O)oc2cc(OCCCCCOc3ccc4c(C)cc(=O)oc4c3)ccc12`, the minimum inhibitory concentration (MIC) came to 256 µg/mL (≈ 609 µM) in assay [1]; 256 µg/mL (≈ 609 µM) in [2]; 256 µg/mL (≈ 609 µM) in assay [3]; 512 µg/mL (≈ 1220 µM) in assay [4]; 128 µg/mL (≈ 304 µM) in [5]; 512 µg/mL (≈ 1220 µM) in [6]. Also, the MIC was found to be 512 µg/mL (≈ 1220 µM) in assay [7]; 256 µg/mL (≈ 609 µM) in assay [8]; 512 µg/mL (≈ 1220 µM) in assay [9]; 128 µg/mL (≈ 304 µM) in assay [10]; 512 µg/mL (≈ 1220 µM) in [11].

On to `Cc1cc(=O)oc2cc(OCCCCCCOc3ccc4c(C)cc(=O)oc4c3)ccc12`, for which the minimum inhibitory concentration (MIC) in [1] amounted to 256 µg/mL (≈ 589 µM); in assay [2], 256 µg/mL (≈ 589 µM); in [3], 512 µg/mL (≈ 1180 µM); in [4] it was 512 µg/mL (≈ 1180 µM); in assay [5] it was 256 µg/mL (≈ 589 µM); in assay [6], 256 µg/mL (≈ 589 µM). For the same compound, the MIC in assay [7] is 512 µg/mL (≈ 1180 µM); in assay [8], 128 µg/mL (≈ 295 µM); in [9], 512 µg/mL (≈ 1180 µM); in assay [10], 128 µg/mL (≈ 295 µM); in assay [11] it was 512 µg/mL (≈ 1180 µM).

Regarding `Cc1cc(=O)oc2cc(OCc3ccc(COc4ccc5c(C)cc(=O)oc5c4)cc3)ccc12`, the minimal inhibitory concentration (MIC) in [1] is over 512 µg/mL; in assay [2], 512 µg/mL (≈ 1130 µM); in assay [3] it was over 512 µg/mL; in assay [4], over 512 µg/mL; in assay [5] it was over 512 µg/mL; in assay [6], over 512 µg/mL. Further, the MIC in assay [7], in assay [8], in [9], in assay [10] and in assay [11] was over 512 µg/mL throughout.

For `Cc1cc(=O)oc2cc(O)cc(O)c12` [5,7-DIHYDROXY-4-METHYLCOUMARIN], the minimum inhibitory concentration (MIC) stood at 128 µg/mL (≈ 666 µM) in assay [1]; 256 µg/mL (≈ 1330 µM) in [2]; 64 µg/mL (≈ 333 µM) in assay [3]; 256 µg/mL (≈ 1330 µM) in assay [4]; 32 µg/mL (≈ 167 µM) in assay [5]; 128 µg/mL (≈ 666 µM) in [6]. For the same compound, the minimal inhibitory concentration (MIC) turned out to be 256 µg/mL (≈ 1330 µM) in assay [7]; 64 µg/mL (≈ 333 µM) in assay [8]; 256 µg/mL (≈ 1330 µM) in assay [9]; 64 µg/mL (≈ 333 µM) in assay [10]; 64 µg/mL (≈ 333 µM) in [11].

As for `Cc1cc(=O)oc2cc(O)ccc12` [HYMECROMONE], the MIC was determined as 128 µg/mL (≈ 727 µM) in [1]; 128 µg/mL (≈ 727 µM) in assay [2]; 64 µg/mL (≈ 363 µM) in [3]; 128 µg/mL (≈ 727 µM) in assay [4]; 32 µg/mL (≈ 182 µM) in assay [5]; 256 µg/mL (≈ 1450 µM) in assay [6]. Besides, the MIC in assay [7] stood at 512 µg/mL (≈ 2910 µM); in assay [8] it was 32 µg/mL (≈ 182 µM); in [9], 128 µg/mL (≈ 727 µM); in assay [10], 32 µg/mL (≈ 182 µM); in [11] it was 64 µg/mL (≈ 363 µM).
